Rows were chosen to be rich in hits. Some 1.9% of all compounds tested hit in one or more screens of this group.
ARFGAP1 inh = inhibits rat ARF GTPase activating protein 1. actives 0.26% (n = 360,000). Arfgap1-stimulated ARF1 GTP hydrolysis, GDP FP detection. Q62848. inhibition, % at 16.5 µM. AID 651572;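 active means inhibition above a per-plate limit, mean inhibition of low control wells plus 3 SD, cut at about 25% in these data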
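System: truncated rat Arfgap1 GAP domain / Medium: HEPES-based buffer, pH 7.5 / Also added: N-terminally truncated human ARF1-GTP substrate / Incubation: enzyme reaction 120 min at 25 °C after 20 min preincubation / Measured by: FP of antibody-bound GDP Alexa 633 tracer, ex 620/em 688 nm / Replicates: singlicate, each compound tested once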
sPLA2-III inh = Inhibits HGIII-sPLA2 liposome hydrolysis, primary screen | Q9NZ20 | QFRET BODIPY PC-A2 liposome hydrolysis, fluorescence | inhibition, % at 12.2 µM | actives 0.56% (n = 370,000) | AID 743126;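 active means inhibition above mean plus 3 SD of compounds lying within the high and low control bounds, cut at about 19% in these data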
PLCb3 inh = inhibitors of human phospholipase C beta3. inhibition, % at 12.2 µM. actives 0.18% (n = 370,000). Purified PLC-beta3, fluorogenic substrate, fluorescence. Q01970. AID 720704
ASAP1 GAP inh = blocks human ASAP1-stimulated Arf1 GTP hydrolysis; GDP FP detection; inhibition, % at 16.5 µM; actives 0.19% (n = 360,000); AID 624377; in the data active means inhibition above about 25%
Target sequence (Q9ULH1 325-724 limits assumed): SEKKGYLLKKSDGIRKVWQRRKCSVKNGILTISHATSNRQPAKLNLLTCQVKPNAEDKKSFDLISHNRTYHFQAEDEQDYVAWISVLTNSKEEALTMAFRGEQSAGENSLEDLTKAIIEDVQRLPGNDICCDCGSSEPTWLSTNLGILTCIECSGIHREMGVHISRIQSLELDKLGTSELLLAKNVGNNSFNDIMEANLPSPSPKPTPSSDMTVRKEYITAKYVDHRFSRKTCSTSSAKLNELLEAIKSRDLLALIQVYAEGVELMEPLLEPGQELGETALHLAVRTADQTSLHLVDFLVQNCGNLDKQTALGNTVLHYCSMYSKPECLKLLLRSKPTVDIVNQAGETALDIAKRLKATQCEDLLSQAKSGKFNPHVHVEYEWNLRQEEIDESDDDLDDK
PLCg1 inh = inhibitors of human phospholipase C gamma1 | P19174 | actives 0.84% (n = 370,000) | inhibition, % at 12.2 µM | purified PLC-gamma1, fluorogenic substrate, fluorescence; in the data active means inhibition above about 9.5%
PLCgamma1 ctr = counter-screen for PLC-beta3 inhibitors: inhibitors of human PLC-gamma1; shares compounds with PLCg1 inh; purified PLC-gamma1, fluorogenic substrate, fluorescence; inhibition, % at 12.3 µM; actives 3.1% (n = 3,300); in the data active means inhibition above about 9.5%
PLCbeta3 conf = confirmation of human PLC-beta3 inhibitors | actives 1% (n = 3,300) | inhibition, % at 12.3 µM | shares compounds with PLCg1 inh | purified PLC-beta3, fluorogenic substrate fluorescence
Hits are given with their value; – = inactive; · = no result shown; ! = not confirmed by another sample. Unless noted, no stated cut-off is given here; in the data, active means inhibition above about 11%; inactive means the rest.

SMILES | ARFGAP1 inh | sPLA2-III inh | PLCb3 inh | ASAP1 GAP inh | PLCg1 inh | PLCgamma1 ctr | PLCbeta3 conf
N#CC(c1ccc(Cl)cc1)c1ccc(Cl)nn1 (stereo not given) | – | – | 11.7 | – | – | – | –
Cc1ccc(C(C#N)c2ccc(Cl)nn2)cc1 (stereo not given) | – | – | – | – | – | · | ·
CCOC(=O)C1CCN(Cc2cnc(Oc3ccc(OC)cc3)s2)CC1 | – | – | 11.1 | – | – | – | –
CC1=C(C)CC(C(=O)NNC(=O)c2ccccc2)C(C(=O)O)C1 (stereo not given) | – | – | – | – | 11.2 | – | –
O=C(N/N=C/c1ccc(N2CCCC2)c([N+](=O)[O-])c1)c1cccnc1 | – | – | 15.5 | – | 17.7 | – | –
O=C(CCS(=O)(=O)c1cccs1)Nc1ccc(C(=O)NCc2ccc(F)cc2)cc1 | – | – | – | – | 9.6 | – | –
CC(=NNC(=O)CSc1nnc(-c2ccc(C(C)(C)C)cc2)n1-c1ccccc1)c1cccc2ccccc12 | · | – | – | · | – | · | ·
O=C(Nc1cccc(OC(F)(F)F)c1)C1Cc2c(-c3cccc(F)c3)ccnc2O1 (stereo not given) | – | – | – | – | 12.5 | – | –
CCOP(=O)(OCC)C(NC(=O)Nc1ccccc1)C(N)=O (stereo not given) | – | – | 11.1 | – | – | – | –
COCC(=O)Nc1cc([N+](=O)[O-])ccc1OC | – | – | – | – | 13.1 | – | –
O=C(NC1CCCCN(Cc2cccc(F)c2)C1=O)c1cccc(C(F)(F)F)c1 (stereo not given) | · | – | – | · | – | · | ·
COC(=O)c1cn(CC(=O)NCc2ccco2)c2ccccc12 | – | – | – | – | 13.0 | – | –
CCCCCCSC1=C(C#N)C(=O)NC2(CCCCC2)S1 | – | – | – | – | 14 | – | –
COc1cc2c(c(OC)c1OC)-c1ccc(OC)c(=O)cc1C(NC(C)=O)CC2 (stereo not given) | – | – | – | – | 10.2 | – | –
O=C(Nc1ccccc1)c1ccccc1NC(=O)c1ccccc1[N+](=O)[O-] | – | – | – | – | – | · | ·
COC(=O)[C@]12C[C@H](CC(=O)N3CCOCC3)C(=O)N(CCC3=CCCCC3)C1=C[C@H](C1CCCC1)O[C@@H]2C | · | – | – | · | – | · | ·
COC(=O)c1ccc(S(=O)(=O)N2CCC(NC(=O)Cc3ccccc3)CC2)cc1 | · | – | – | · | – | · | ·
O=C(OC12CCCN(C1)/C(=C/c1ccc(Cl)cc1)C2)c1ccno1 (stereo not given) | · | – | – | · | – | · | ·
Cc1cc(Br)cc2c(C(=O)NCC3CCCO3)cc(-c3cccs3)nc12 (stereo not given) | – | – | – | – | 12.1 | – | –
COc1ccc(CC(N)c2csc(NC(=O)NCCc3ccc(OC)c(OC)c3)n2)cc1 (stereo not given) | – | – | – | – | – | · | ·
O=C(NCCc1ccccc1)c1[nH]c(C(F)(F)F)nc1-c1ccccc1 | – | – | – | – | – | · | ·
S=c1[nH]nc2ccccn12 | – | – | – | – | – | · | ·
O=C1CCC2(CCC(c3ccccc3)CC2)N1CC[C@@H](O)c1ccccc1 (stereo not given in full) | · | – | – | · | – | · | ·
O=C(NNC(=S)Nc1ccccc1)c1ccncc1 | – | – | – | – | – | · | ·
Cc1ccccc1-n1c(SC(C)C(N)=O)nnc1-c1cccnc1 (stereo not given) | – | – | – | – | 11.4 | – | –
SMILES | ARFGAP1 inh | sPLA2-III inh | PLCb3 inh | ASAP1 GAP inh | PLCg1 inh | PLCgamma1 ctr | PLCbeta3 conf
COc1ccc(S[C@]2(C(=O)NCC(C)C)CC(=O)N[C@@H]2c2ccc(OC)cc2)cc1 | · | – | – | · | – | · | ·
C=CCN=C1NC(c2ccc(C(F)(F)F)cc2)C(C(=O)OC)=C(C)N1C (stereo not given) | – | – | – | – | – | · | ·
CS(=O)(=O)N1CCC(C(=O)NCc2ccc(Cl)cc2)CC1 | – | – | – | – | 11.5 | – | –
Cc1ccccc1C(=O)N[C@H](C(=O)N1CCC[C@H]1C(=O)NCc1ccccc1)c1ccccc1 | – | – | – | – | – | · | ·
CC(C)CC(=O)Nc1c2c(nn1-c1ccc(F)cc1)CSC2 | – | – | 12 | – | – | – | –
CC(C)C[C@H]1COc2cccc(F)c2S(=O)(=O)N1Cc1cn(Cc2ccc(C(F)(F)F)cc2)nn1 | · | – | – | · | – | · | ·
CCOC(=O)c1cc(-c2ccccc2)n[nH]1 | – | – | – | – | – | · | ·
O=C(NC1CCCCC1)C(c1ccncc1)N(Cc1ccc2c(c1)OCO2)C(=O)c1cnsn1 (stereo not given) | – | – | 11 | – | – | – | –
